In the library only some 1.9% were active in any assay of this set; here they are far more common.
F508del corr – CFTR F508del correction in bronchial cells; CFBE cells, YFP halide quenching; stimulated with forskolin plus potentiator P3; % fluorescence drop versus neutral controls; activity (quench increase), % at 7.58 µM; 350,000 compounds, 0.36% hits;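 active = mean added fluorescence quench of at least 8% versus neutral control, with both replicates also reaching 8%; inconclusive = only one of the mean or replicate conditions met; inactive = mean below 8% and not both replicates reaching 8%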;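 also: cells transiently co-express mutant CFTR-F508del with the halide-sensitive YFP; corrector assay measuring rescue of mutant channel to the surface after 24 h compound exposure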
Cneo AK release – causes C. neoformans cell lysis; AID 651654; 360,000 compounds, 0.2% hits; lysis activity, % at 15 µM; adenylate kinase release luminescence, 4 h; normalised: neutral wells 0, clomiphene wells 100;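 active = mean lysis activity across replicates of at least 80%, whatever share of replicates individually reach that level; inactive = mean lysis activity below 80%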
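Signal: Adenylate kinase release luminescence | Assay system: Log-phase Cryptococcus neoformans yeast cells | Input: Cells at 5 × 10^6 per mL | Buffer or medium: Fresh YPD growth medium | Compound: Single dose | Schedule: Static 4 h at 37 °C with compound, 1 h detection | Controls: Clomiphene | Read-out: Luminescence rise reflecting yeast cell lysis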
XiGFP reactiv – reactivates the inactive X chromosome in mouse fibroblasts; XiGFP mouse fibroblasts, % GFP-positive cells imaging, 3 d; cells co-treated with 5-aza-dC sensitizer; scaled so ellipticine positive control = 100%; activation, % at 7.58 µM; 360,000 compounds, 0.055% hits;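 active = mean normalized replicate activation at least 10% and every replicate at or above 10%; inconclusive = only one of the two criteria met; inactive = mean below 10% and not all replicates reach 10%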;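 also: 0% = median of on-plate neutral control wells and 100% = ellipticine 6 µM median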
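System: SV40-immortalized XiGFP fibroblast cells, line 68-5-11 / Incubation: 3-day compound exposure, then 15 min fixation at room temperature / Compound: single concentration per compound, delivered by pin transfer / Buffer or medium: DMEM plus 5-aza-dC sensitizer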
FN deposition inh – fibronectin deposition inhibition | AH1F fibroblasts, Alexa488-fibronectin deposition fluorescence, overnight | inhibition, % at 12.6 µM | 350,000 compounds, 0.086% hits | AID 743247;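 active = mean inhibition across replicates of 30% or more, regardless of how many single replicates reach that level; inconclusive = mean under 30% yet at least half of replicates reach 30%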;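 also: positive control wells lacked labelled fibronectin entirely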
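Assay system: AH1F fibroblasts assembling fluorescent fibronectin matrix; Amount: 10000 AH1F cells per well; Buffer or medium: DMEM, 2% serum; Probe or stimulus: Alexa488-fibronectin, 24 nM final in well; Doses: single compound dose, delivered by pin transfer; Incubation: 1 h adhesion, overnight exposure; Measured by: fluorescence 485/525 nm; Read-out: fibronectin deposition inhibition.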
PGC1a acetyl inh – PGC1a acetylation modulation, inhibitor mode; U2OS PGC1a acetylation, AlphaScreen anti-acetyl-lysine; with virally co-expressed GCN5 acetyltransferase; inhibition, % at 15.6 µM; 350,000 compounds, 0.17% hits; AID 651687;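 active = every replicate shows inhibition of at least 40%; inconclusive = mean inhibition at least 40% but some replicate below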;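 also: 0% = neutral control wells and 100% = positive control wells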
DENV2 CPE rescue – protects cells from dengue virus 2 cytopathic effect | DENV2-infected cells, cytopathic effect rescue, plate reader | CPE inhibition, % at 9.99 µM | 350,000 compounds, 1.7% hits; in the data active = CPE inhibition above about 20%, passing the limit was not always enough; inconclusive = no clear call, values can overlap the other calls; tested in BHK-21 cells;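 also: 0% = median of neutral control wells and 100% = median of positive control wells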
An asterisk follows results filed as active; ? = inconclusive; · = no result shown; + = active, no number.

SMILES	F508del corr	Cneo AK release	XiGFP reactiv	FN deposition inh	PGC1a acetyl inh	DENV2 CPE rescue
C[C@H](CO)N1C[C@H](C)[C@H](CN(C)C(=O)C2CCC2)Oc2ncc(C#CC(C)(C)O)cc2C1=O	1	2	-1	·	·	-5
COc1ccc2ccccc2c1/C=N/NC(=O)c1ccccc1F	3	3	0	1	12	44*
CCSc1nc2sc3c(c2c(=O)n1CC)CCC3	1	4	0	6	7	40*
C[C@H]1CN([C@@H](C)CO)C(=O)c2cc(NC(=O)Nc3ccc(F)cc3)ccc2O[C@@H]1CN(C)C	-1	-5	0	·	2	26*
C[C@@H]1CN([C@H](C)CO)C(=O)c2cc(-c3ccccc3)cnc2O[C@@H]1CN(C)CC1CC1	-2	2	0	-4	9	5
Cc1noc(C)c1NC(=O)N(C)C[C@@H]1Oc2ncc(C#CC(C)C)cc2C(=O)N([C@@H](C)CO)C[C@H]1C	0	2	0	2	-4	-2
Cc1noc(C)c1NC(=O)Nc1ccc2c(c1)C(=O)N([C@@H](C)CO)C[C@@H](C)[C@@H](CN(C)C(=O)Nc1ccc(C(F)(F)F)cc1)O2	-1	0	0	·	7	32*
O=[N+]([O-])c1ccc(/C=C/C2=NN(c3ccccc3)C(c3ccco3)C2)o1 (configuration not stated)	16*	·	5	·	·	-2
O=C(C[C@H]1C(=O)N(Cc2cccnc2)C[C@@H]1Cc1ccccc1)Nc1ccc(Br)cc1	1	0	0	6	3	-3
CNC[C@H]1Oc2c(N)cccc2C(=O)N(C)C[C@H]1C	·	·	0	-13	·	·
O=S(=O)(c1ccc(Cl)cc1)N1CCN(Cc2cccc(OCCO)c2)CC1	2	28	·	·	·	4
COc1ccc(CCNC(=O)CSC2=NS(=O)(=O)c3ccccc3N2)cc1OC	4	-4	0	4	4	82*
COc1ccc(CCC(C)NCc2ccc(F)cc2)cc1 (configuration not stated)	0	0	0	8	·	33*
OC[C@@H]1[C@@H](c2ccc(C#CC3(O)CCCC3)cc2)[C@H]2CN(Cc3ccccc3F)CCCCN12	8.4*	0	0	·	12	-8
COc1ccccc1CNC(=O)C[C@@H]1CC[C@H]2[C@@H](COC[C@@H](O)CN2Cc2cccc(-c3ccncc3)c2)O1	2	-2	0	11	3	-3
CN1CCN(C(=O)C[C@@H]2CC[C@@H](NC(=O)Cc3ccccn3)[C@H](CO)O2)CC1	0	-8	0	-5	-10	15
O=C(CCN1CCCCC1)N[C@@H]1CC[C@@H](CCNS(=O)(=O)c2ccc(F)cc2)O[C@H]1CO	3	-5	0	·	-11	-6
COc1ccc(-c2sc3cc(OC)c(OC)cc3c2C#CCO)cc1	4	1	0	3	·	2
Cc1noc(C)c1NC(=O)Nc1cccc2c1O[C@H](CN(C)S(C)(=O)=O)[C@@H](C)CN([C@@H](C)CO)C2=O	2	0	0	·	0	6
CN1c2ccc(-c3cccc(F)c3)cc2[C@@H]2[C@@H](CCN2C(=O)Cc2cccnc2)[C@H]1CO	1	12	0	1	-5	-1
CCOC(=O)N1CCN(C(=O)COC(=O)COc2c(C)cc(C)cc2C)CC1	1	1	0	-1	-10	0
O=[N+]([O-])c1ccc(C(O)CC(O)CSc2nc(-c3ccccc3)c(-c3ccccc3)o2)cc1 (configuration not stated)	0	10	·	·	-3	9
O=C(Nc1ccc(Oc2ccc(Cl)cc2)c(Cl)c1)c1cc(I)cc(I)c1O	-2	-3	0	-5	9	43*
COc1ccc2[nH]c3c(c2c1)CCN1C(=O)C(CC(=O)NCCCN(C)C)C[C@H](C(=O)N2CCCCC2)[C@@]31CCc1ccccc1 (some centres not stated)	0	1	0	37*	1	10
COc1ccc(S(=O)(=O)Nc2ccc3c(c2)CC(=O)N([C@@H](C)CO)C[C@@H](C)[C@@H](CN(C)Cc2ccncc2)O3)cc1	1	1	-1	8	-8	-1
SMILES	F508del corr	Cneo AK release	XiGFP reactiv	FN deposition inh	PGC1a acetyl inh	DENV2 CPE rescue
O=C(CS(=O)(=O)c1ccc(Cl)cc1)N1CCN(c2ccccc2)CC1	2	2	0	-6	4	7
O=C(C[C@H]1C[C@@H]2c3cc(NS(=O)(=O)c4ccc(F)cc4)ccc3O[C@@H]2[C@@H](CO)O1)N1CCc2ccccc2C1	-4	1	0	2	50*	7
C[C@H]1CN([C@@H](C)CO)C(=O)Cc2cc(NC(=O)Nc3ccc4c(c3)OCO4)ccc2O[C@H]1CN(C)Cc1ccc(C(=O)O)cc1	0	-1	-1	·	5	78*
O=c1ccc(-c2ccc(S(=O)(=O)Nc3cccc(Br)c3)o2)n[nH]1	0	·	0	16	3	27*
COc1ccc(CN(C)C[C@@H]2Oc3ccc(NS(C)(=O)=O)cc3C(=O)N([C@@H](C)CO)C[C@H]2C)cc1	-2	0	0	·	1	10
O=C(Nc1ccc(C(=O)N2CCN(c3ccncc3)CC2)cc1)c1ccc(Br)o1	-3	·	0	6	·	23*
COc1ccc(NC(=O)Nc2ccc3c(c2)C(=O)N([C@@H](C)CO)C[C@H](C)[C@H](CN(C)C(=O)Cc2ccccc2)OCCCC[C@H](C)O3)cc1	-2	0	0	·	-7	21*
Cc1ccc(S(=O)(=O)CCC(=O)NCc2ccccc2)cc1	·	·	0	4	·	22*
OC[C@H]1[C@H](c2ccc(C#CC3(O)CCCC3)cc2)[C@H]2CN(Cc3ccccc3F)CCCCN21	8.9*	0	0	·	3	5
O=C(C[C@H]1C[C@H]2c3cc(NC(=O)Nc4ccccc4)ccc3O[C@H]2[C@H](CO)O1)NCCN1CCCCC1	-1	0	0	·	-1	1
O=C(c1cnccn1)N1CC[C@@H]2[C@H]1c1cc(C#Cc3cccnc3)ccc1N[C@@H]2CO	7	2	0	-20	2	3
